Measured values reported in ChEMBL document CHEMBL1145212, “Fluorinated diaryl sulfides as serotonin transporter ligands: synthesis, structure-activity relationship study, and in vivo evaluation of fluorine-18-labeled compounds as PET imaging agents” (J Med Chem, 2005).

Legend:
[1] = tested on: Rattus norvegicus; assay: Biodistribution of [18F]-AFM in rat striatum at 120 min postinjection in vivo; format: ADME, organism-based; conditions: 2 h
Summary of the method: (§1)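 Male Sprague-Dawley rats, three per time point, received the F-18 radioligand in saline (~20 µCi per rat at injection) by tail vein. Under CO2 anesthesia they were decapitated at 10, 30, 60, 90 or 120 min. Blood and dissected brain regions were weighed and gamma counted. Activity was decay-corrected, and injected dose was corrected for tail residual activity. Uptake was expressed as %ID/g versus injectate standards, mean ± SD.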

[2] = organism: Rattus norvegicus; assay: Specific binding of [18F]AFA in thalamus of rat pretreated with compound 7d; n=3; format: functional
[3] = tested on: Rattus norvegicus; assay: Biodistribution of [18F]-AFM in rat striatum 60 min postinjection in vivo; format: ADME, organism-based; conditions: 1 h; summary of the method: as §1
[4] = tested on: Rattus norvegicus; assay: Biodistribution of [18F]AFM in rat cerebellum at 120 min postinjection in vivo; format: ADME, organism-based; conditions: 2 h
Summary of the method: (§2)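 Male Sprague-Dawley rats, three per group, received ~20 µCi of the F-18 radioligand in saline by tail-vein injection. Rats were anesthetized with CO2 and decapitated at 10, 30, 60, 90 or 120 min. Blood and brain regions were weighed and gamma-counted. %ID/g was decay- and tail-residual-corrected against F-18 standards made from the injectate and reported as mean ± SD.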

[5] = tested on: Rattus norvegicus; assay: Biodistribution of [18F]AFM in rat cerebellum at 90 min postinjection in vivo; format: ADME, organism-based; conditions: 1.5 h; summary of the method: as §2
[6] = tested on: Rattus norvegicus; assay: Biodistribution of [18F]AFM in rat hypothalamus at 60 min postinjection in vivo; format: ADME, organism-based; conditions: 1 h
Summary of the method: (§3)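 Male Sprague-Dawley rats, three per group, given about 20 µCi of F-18 radioligand in saline by tail vein. Sacrificed by decapitation after CO₂ anaesthesia at 10, 30, 60, 90 or 120 min. Brain regions and blood removed, weighed and gamma-counted. %ID was decay-corrected and corrected for residual tail activity against F-18 standards, then converted to %ID/g; mean ± SD.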

[7] = tested on: Rattus norvegicus; assay: Biodistribution of [18F]AFM in rat striatum at 90 min postinjection in vivo; format: ADME, organism-based; conditions: 1.5 h
Summary of the method: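 Male Sprague-Dawley rats (three per group) received ~20 µCi of the F-18-labeled ligand in saline by tail vein. They were anesthetized with CO₂ and decapitated at 10, 30, 60, 90 and 120 min. Striatum and other regions were weighed and gamma-counted. Values are decay- and tail-corrected %ID/g against standards made from the injection solution, reported as mean ± SD.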

[8] = tested on: Rattus norvegicus; assay: Biodistribution of [18F]AFM in rat blood at 120 min postinjection in vivo; format: ADME, organism-based; conditions: 2 h; summary of the method: as §2
[9] = tested on: Rattus norvegicus; assay: Biodistribution of [18F]AFM in rat hypothalamus at 90 min postinjection in vivo; format: ADME, organism-based; conditions: 1.5 h; summary of the method: as §3
[10] = tested on: Rattus norvegicus; assay: Biodistribution of [18F]AFM in rat cerebellum at 60 min postinjection in vivo; format: ADME, organism-based; conditions: 1 h; summary of the method: as §2
[11] = organism: Rattus norvegicus; assay: Specific binding of [18F]AFA in hypothalamus of rat pretreated with compound 7d; n=3; format: functional
[12] = organism: Rattus norvegicus; assay: Specific binding of [18F]-AFA in hippocampus of rat pretreated with compound 7d; n=3; format: functional
[13] = tested on: Rattus norvegicus; assay: Biodistribution of [18F]AFM in rat hypothalamus at 10 min postinjection in vivo; format: ADME, organism-based; summary of the method: as §3
[14] = tested on: Rattus norvegicus; assay: Biodistribution of [18F]AFM in rat hippocampus at 120 min postinjection in vivo; format: ADME, organism-based; conditions: 2 h; summary of the method: as §2
[15] = tested on: Rattus norvegicus; assay: Biodistribution of [18F]AFM in rat hypothalamus at 30 min postinjection in vivo; format: ADME, organism-based; conditions: 0.5 h; summary of the method: as §3
[16] = tested on: Rattus norvegicus; assay: Biodistribution of [18F]AFM in rat blood at 30 min postinjection in vivo; format: ADME, organism-based; conditions: 0.5 h; summary of the method: as §2
[17] = tested on: Rattus norvegicus; assay: Biodistribution of [18F]AFM in rat frontal cortex at 10 min postinjection in vivo; format: ADME, organism-based; summary of the method: as §2
[18] = tested on: Rattus norvegicus; assay: Biodistribution of [18F]AFM in rat thalamus at 90 min postinjection in vivo; format: ADME, organism-based; conditions: 1.5 h
[19] = tested on: Rattus norvegicus; assay: Biodistribution of [18F]-AFM in rat striatum at 30 min postinjection in vivo; format: ADME, organism-based; conditions: 0.5 h; summary of the method: as §1
[20] = tested on: Rattus norvegicus; assay: Biodistribution of [18F]AFM in rat striatum at 10 min postinjection in vivo; format: ADME, organism-based; summary of the method: as §3
[21] = tested on: Rattus norvegicus; assay: Biodistribution of [18F]AFM in rat thalamus at 10 min postinjection in vivo; format: ADME, organism-based
[22] = tested on: Rattus norvegicus; assay: Biodistribution of [18F]AFM in rat hippocampus at 10 min postinjection in vivo; format: ADME, organism-based; summary of the method: as §2
[23] = tested on: Rattus norvegicus; assay: Biodistribution of [18F]-AFM in rat hippocampus at 60 min postinjection in vivo; format: ADME, organism-based; conditions: 1 h; summary of the method: as §1
[24] = tested on: Rattus norvegicus; assay: Biodistribution of [18F]-AFM in rat thalamus at 30 min postinjection in vivo; format: ADME, organism-based; conditions: 0.5 h; summary of the method: as §1
[25] = tested on: Rattus norvegicus; assay: Biodistribution of [18F]AFM in rat hippocampus at 90 min postinjection in vivo; format: ADME, organism-based; conditions: 1.5 h; summary of the method: as §3
[26] = tested on: Rattus norvegicus; assay: Biodistribution of [18F]AFM in rat frontal cortex at 30 min postinjection in vivo; format: ADME, organism-based; conditions: 0.5 h; summary of the method: as §2
[27] = tested on: Rattus norvegicus; assay: Biodistribution of [18F]AFM in rat frontal cortex at 60 min postinjection in vivo; format: ADME, organism-based; conditions: 1 h; summary of the method: as §2
[28] = tested on: Rattus norvegicus; assay: Biodistribution of [18F]AFM in rat blood at 10 min postinjection in vivo; format: ADME, organism-based; summary of the method: as §2
[29] = tested on: Rattus norvegicus; assay: Biodistribution of [18F]AFM in rat frontal cortex at 90 min postinjection in vivo; format: ADME, organism-based; conditions: 1.5 h; summary of the method: as §2
[30] = tested on: Rattus norvegicus; assay: Biodistribution of [18F]AFM in rat blood at 60 min postinjection in vivo; format: ADME, organism-based; conditions: 1 h; summary of the method: as §2
[31] = organism: Rattus norvegicus; assay: Specific binding of [18F]AFA in frontal cortex of rat pretreated with compound 7d; n=3; format: functional
[32] = tested on: Rattus norvegicus; assay: Biodistribution of [18F]AFM in rat thalamus at 120 min postinjection in vivo; format: ADME, organism-based; conditions: 2 h
[33] = tested on: Rattus norvegicus; assay: Biodistribution of [18F]-AFM in rat cerebellum at 10 min postinjection in vivo; format: ADME, organism-based; summary of the method: as §1
[34] = tested on: Rattus norvegicus; assay: Biodistribution of [18F]AFM in rat frontal cortex at 120 min postinjection in vivo; format: ADME, organism-based; conditions: 2 h; summary of the method: as §2
[35] = tested on: Rattus norvegicus; assay: Biodistribution of [18F]AFM in rat blood at 90 min postinjection in vivo; format: ADME, organism-based; conditions: 1.5 h; summary of the method: as §2
[36] = tested on: Rattus norvegicus; assay: Biodistribution of [18F]AFM in rat cerebellum at 30 min postinjection in vivo; format: ADME, organism-based; conditions: 0.5 h; summary of the method: as §2
[37] = tested on: Rattus norvegicus; assay: Biodistribution of [18F]AFM in rat hypothalamus at 120 min postinjection in vivo; format: ADME, organism-based; conditions: 2 h; summary of the method: as §3
[38] = tested on: Rattus norvegicus; assay: Biodistribution of [18F]AFM in rat hippocampus at 30 min postinjection in vivo; format: ADME, organism-based; conditions: 0.5 h; summary of the method: as §2
[39] = tested on: Rattus norvegicus; assay: Biodistribution of [18F]AFM in rat thalamus at 60 min postinjection in vivo; format: ADME, organism-based; conditions: 1 h
[40] = organism: Rattus norvegicus; assay: Specific binding of [18F]AFA in striatum of rat pretreated with compound 7d; n=3; format: functional

- Biodistribution [1]: 0.42 %ID/g
- Biodistribution [3]: 0.57 %ID/g
- Biodistribution [4]: 0.07 %ID/g
- Biodistribution [5]: 0.08 %ID/g
- Biodistribution [6]: 0.71 %ID/g
- Biodistribution [7]: 0.45 %ID/g
- Biodistribution [8]: 0.04 %ID/g
- Biodistribution [9]: 0.58 %ID/g
- Biodistribution [10]: 0.13 %ID/g
- Biodistribution [13]: 0.7 %ID/g
- Biodistribution [14]: 0.28 %ID/g
- Biodistribution [15]: 0.82 %ID/g
- Biodistribution [16]: 0.18 %ID/g
- Biodistribution [17]: 0.82 %ID/g
- Biodistribution [18]: 0.5 %ID/g
- Biodistribution [19]: 0.83 %ID/g
- Biodistribution [20]: 0.69 %ID/g
- Biodistribution [21]: 0.72 %ID/g
- Biodistribution [22]: 0.51 %ID/g
- Biodistribution [23]: 0.45 %ID/g
- Biodistribution [24]: 0.88 %ID/g
- Biodistribution [25]: 0.36 %ID/g
- Biodistribution [26]: 0.99 %ID/g
- Biodistribution [27]: 0.71 %ID/g
- Biodistribution [28]: 0.37 %ID/g
- Biodistribution [29]: 0.52 %ID/g
- Biodistribution [30]: 0.1 %ID/g
- Biodistribution [32]: 0.56 %ID/g
- Biodistribution [33]: 0.33 %ID/g
- Biodistribution [34]: 0.38 %ID/g
- Biodistribution [35]: 0.08 %ID/g
- Biodistribution [36]: 0.23 %ID/g
- Biodistribution [37]: 0.55 %ID/g
- Biodistribution [38]: 0.64 %ID/g
- Biodistribution [39]: 0.67 %ID/g
Structure (SMILES): CN(C)Cc1ccccc1Sc1ccc(C[18F])cc1N
- Specific binding [2]: 0.85 %ID/g
- Specific binding [11]: 0.84
- Specific binding [12]: 0.45 %ID/g
- Specific binding [31]: 0.31 %ID/g
- Specific binding [40]: 0.53
